# Measurements reported in ChEMBL document CHEMBL2093137, “WHO-TDR NTD Screening”.
# pIC50: −log10 of the molar value.
# Key:
# [1] = tested on: Trypanosoma brucei brucei; experiment: WHO-TDR: Human African Trypanosomiasis (HAT); format: functional, organism-based; conditions: Squib-427
# Outline: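 Whole-organism screen of a 10,000-compound diverse library from Life Chemicals, filtered for drug-likeness and reactive groups, against bloodstream forms of Trypanosoma brucei Squib 427 strain. The assay followed previously published standard procedures, with reference drugs as positive controls. Antiparasitic potency is reported as IC50.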
# Leishmania infantum = experiment: WHO-TDR: Leishmaniasis; format: functional, organism-based, Mus musculus; conditions: Macrophage
# Outline: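 Whole-organism screen of a 10,000-compound diverse library from Life Chemicals, filtered for drug-likeness and reactive groups, against intracellular amastigotes of Leishmania infantum MHOM/MA(BE)/67 in murine peritoneal macrophage host cells. The assay followed previously published standard procedures, with a reference drug as positive control. Antiparasitic potency is reported as IC50.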
# Plasmodium falciparum K1 = experiment: WHO-TDR: Malaria; format: functional, organism-based, Homo sapiens; conditions: Erythrocyte
# Outline: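 Whole-organism screen of a 10,000-compound diverse library from Life Chemicals, filtered for drug-likeness and reactive groups, against intra-erythrocytic Plasmodium falciparum K1 strain in human red blood cells. The assay followed previously published standard procedures, with a reference drug as positive control. Antiplasmodial potency is reported as IC50.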
# Trypanosoma cruzi = experiment: WHO-TDR: Chagas disease; format: functional, organism-based, Homo sapiens; conditions: MRC5
# Outline: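 Intracellular amastigotes of the Trypanosoma cruzi Tulahuen CL2 beta-galactosidase strain, grown in MRC-5SV2 human lung fibroblast host cells, were tested in a whole-organism screen. The compounds came from a 10,000-member diverse Life Chemicals library that had been filtered for drug-likeness and reactive groups. Previously published standard procedures were followed, with a reference drug as positive control, and potency is reported as IC50.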
# Onchocerca ochengi = experiment: (§1) WHO-TDR: Onchocerciasis; format: functional; set-up: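 at 12.5 µM on microfilariae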
# Outline: (§2)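 A diverse library of 10,000 compounds from Life Chemicals, filtered for drug-likeness and reactive groups, was screened against whole microfilariae of Onchocerca ochengi or Onchocerca lienalis. These animal pathogens served as stand-ins for the human parasite. Activity is given as percent inhibition and as IC50.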
# Schistosoma mansoni [2] = experiment: (§3) WHO-TDR: Schistosomiasis; format: functional; set-up: concentration or dose not given beside the values
# Outline: (§4)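 A diverse library of 10,000 compounds from Life Chemicals, filtered for drug-likeness and reactive groups, was screened against whole larval and/or adult Schistosoma mansoni worms of the Puerto Rican strain. Previously published standard procedures were followed, with a reference drug as positive control. Activity is given as percent inhibition and as IC50.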
# [3] = WHO-TDR: Cytotoxicity; format: toxicity, cell-based; conditions: human, MRC5 cells
# Brugia malayi [4] = experiment: (§5) WHO-TDR: Lymphatic Filariasis; format: functional; set-up: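 tested at 10 µM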
# Outline: (§6)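 A diverse library of 10,000 compounds from Life Chemicals was screened against Brugia malayi microfilariae in a whole-organism assay. The library had been filtered for drug-likeness and reactive groups. Activity is given as percent inhibition and as IC50.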
# Schistosoma mansoni [5] = experiment: as §3; format: functional, organism-based; outline: as §4
# Brugia malayi [6] = experiment: as §5; format: functional; set-up: concentration or dose not given beside the values; outline: as §6; remark: listed apart in the source
# Onchocerca lienalis = experiment: as §1; format: functional; set-up: concentration or dose not given beside the values; outline: as §2;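 further: at 12.5 µM on microfilariae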
# Brugia malayi [7] = experiment: as §5; format: functional, organism-based; outline: as §6
SMILES,IC50 [1] [µg/mL],IC50 (Leishmania infantum) [µg/mL],IC50 (Plasmodium falciparum K1) [µg/mL],IC50 (Trypanosoma cruzi) [µg/mL],% Inhibition (Onchocerca ochengi) [%],% Inhibition (Schistosoma mansoni [2]) [%],IC50 [3] [µg/mL],% Inhibition (Brugia malayi [4]) [%],IC50 (Schistosoma mansoni [5]) [µg/mL],% Inhibition (Brugia malayi [6]) [%],% Inhibition (Onchocerca lienalis) [%],pIC50 (Brugia malayi [7])
O=C(c1ccccc1F)N1CCN(c2ccc(-c3ccccn3)nn2)CC1,1.59,> 10.9,0.396,0.375,100,100,2.77,33.33,2.36,,,
O=C(NCCOc1ccc2nnc(-c3ccccc3)n2n1)c1ccccc1C(F)(F)F,> 12.8,> 12.8,> 12.8,> 12.8,0,100,> 12.8,33.33,3.38,,,
O=C(CCS(=O)(=O)c1ccccc1)N(CCCN1CCOCC1)c1nc2ccccc2s1,4.9,5.81,> 15.3,8.52,,0,2.88,100,,60,9.31,5.22
COc1ccccc1C(=O)NCCSc1c(-c2ccccc2)[nH]c2ccccc12,4.03,> 12.1,5.19,2.91,,0,> 12.1,100,,25,0,5.34
CN(Cc1ccco1)S(=O)(=O)c1ccc(C(=O)Nc2nc3c(s2)CSc2ccccc2-3)cc1,2.24,> 14.9,> 14.9,3.86,,91.7,> 14.9,100,,40,0,5.40
O=C(Nc1nc(-c2ccccn2)cs1)c1ccc2c(c1)CCCC2,> 10.1,> 10.1,9.24,> 10.1,,12.5,> 10.1,100,,50,60,5.72
O=C(COc1ccc(Cl)cc1Cl)Nc1nnc(C23CC4CC(CC(C4)C2)C3)s1,> 13.2,4.26,> 13.2,> 13.2,,0,> 13.2,100,,0,0,5.83
COc1ccc(Cl)cc1NC(=O)CSc1nccn1-c1cccc(C)c1C,> 12.9,> 12.1,> 12.1,2.76,,0,> 12.1,100,,25,46.67,5.40
O=C(Nc1nccs1)c1ccc2c(c1)CCCC2,> 7.75,> 7.75,> 7.75,> 7.75,,0,> 7.75,100,,25,0,5.29
O=C(CCC1CCCCC1)N1CCN(c2ccc(-c3cccnc3)nn2)CC1,> 11.4,> 11.4,6.4,4.89,50,100,> 11.4,33.33,3.15,,,
C#CCn1/c(=N\C(=O)c2cc(C)no2)sc2cc(S(N)(=O)=O)ccc21,> 11.3,> 11.3,> 11.3,> 11.3,0,100,> 11.3,0,3.16,,,
COc1ccc(C(=O)Nc2nnc(SCC(=O)Nc3cc(C(F)(F)F)ccc3Cl)s2)cc1OC,> 16,> 16,> 16,> 16,,0,> 16,100,,0,26.67,5.23
CCOC(=O)c1ccc(NC(=O)CSc2c(C)[nH]c3ccccc23)cc1,3.67,> 11.1,> 11.1,3.49,,0,> 11.1,100,,0,46.7,5.22
COc1ccc(Cl)cc1C(=O)NCCOc1ccc2nnc(-c3ccc(F)cc3)n2n1,> 13.3,4.29,> 13.3,> 13.3,0,100,> 13.3,33.33,3.58,,,
